Measured values: ChEMBL document CHEMBL3817745, “Structure-Activity Relationship for the 4(3H)-Quinazolinone Antibacterials” (J Med Chem, 2016)
In brackets after ≈: the same amount, converted by molar mass.

Legend:
Klebsiella pneumoniae = experiment: Antibacterial activity against Klebsiella pneumoniae ATCC 700603 incubated for 16 to 20 hrs by microdilution method; assay type: functional
Method in brief: (§1)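 CLSI broth microdilution. 2-fold serial dilutions were made in cation-adjusted Mueller–Hinton broth, with 5% lysed horse blood added for Streptococcus strains, in triplicate. Inoculum 5×10^5 CFU/mL. Plates incubated 36 °C for 16–20 h. MIC taken as the lowest concentration visibly inhibiting growth.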

Pseudomonas aeruginosa = experiment: Antibacterial activity against Pseudomonas aeruginosa […] incubated for 16 to 20 hrs by microdilution method; assay type: functional; method in brief: as §1
Escherichia coli = experiment: Antibacterial activity against Escherichia coli ATCC 25922 incubated for 16 to 20 hrs by microdilution method; assay type: functional; method in brief: as §1
Mus musculus = experiment: AUC (0 to last) in ICR mouse peritonitis model infected with methicillin resistant Staphylococcus aureus ATCC 27660 at 10 mg/kg, iv administered as single dose measured up to 8 hrs by UPLC analysis; assay type: ADME, organism-based; parameters: dose 10 mg/kg, time 0 - last, route intravenous; conditions: in vivo, 8 h
Method in brief: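 Fast PK: female ICR mice (n = 2 per time point) given single tail-vein iv injection at 5, 10 or 20 mg/kg in 25% DMSO/65% propylene glycol/10% water (2.5, 5 or 10 mg/mL); terminal cardiac blood at 5 min, 40 min, 2, 4, 8 h; plasma analysed by UPLC with internal standard calibration.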

Staphylococcus aureus [1] = experiment: Antibacterial activity against methicillin-susceptible Staphylococcus aureus ATCC 29213 incubated for 16 to 20 hrs by microdilution method; assay type: functional
Klebsiella aerogenes = experiment: Antibacterial activity against Enterobacter aerogenes ATCC 35029 incubated for 16 to 20 hrs by microdilution method; assay type: functional; method in brief: as §1
Enterococcus faecium = experiment: Antibacterial activity against Enterococcus faecium NCTC 7171 incubated for 16 to 20 hrs by microdilution method; assay type: functional; method in brief: as §1
[2] = Hemolytic activity against human RBC at 64 ug/ml relative to control; assay type: ADME, cell-based, Erythrocyte; conditions: erythrocyte
Method in brief: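 Hemolysis was measured at a fixed 64 μg/mL on a 10% red-cell suspension from heparinized human blood. Triton-X served as the positive control, and results are given as percent hemolysis.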

Acinetobacter baumannii = experiment: Antibacterial activity against Acinetobacter baumannii ATCC 17961 incubated for 16 to 20 hrs by microdilution method; assay type: functional; method in brief: as §1
HepG2 = experiment: Cytotoxicity against human HepG2 cells incubated for 16 hrs by XTT assay; assay type: cell-based; conditions: HepG2, 16 h
Method in brief: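 HepG2 cells were tested with an XTT viability read-out, in triplicate. IC50 was obtained by nonlinear regression.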

[3] = system: Staphylococcus epidermidis; experiment: Antibacterial activity against Staphylococcus epidermidis ATCC 35547 incubated for 16 to 20 hrs by microdilution method; assay type: functional; method in brief: as §1
Staphylococcus aureus [4] = experiment: Antibacterial activity against vancomycin/methicillin-resistant Staphylococcus aureus VRS1 clinical isolate incubated for 16 to 20 hrs by microdilution method; assay type: functional
Streptococcus pyogenes = experiment: Antibacterial activity against Streptococcus pyogenes ATCC 49399 incubated for 16 to 20 hrs by microdilution method; assay type: functional; method in brief: as §1
Staphylococcus aureus [5] = experiment: Antibacterial activity against vancomycin/methicillin-resistant Staphylococcus aureus VRS2 clinical isolate incubated for 16 to 20 hrs by microdilution method; assay type: functional
Bacillus cereus = experiment: Antibacterial activity against Bacillus cereus ATCC 13061 incubated for 16 to 20 hrs by microdilution method; assay type: functional; method in brief: as §1
Streptococcus oralis = experiment: Antibacterial activity against Streptococcus oralis ATCC 9811 incubated for 16 to 20 hrs by microdilution method; assay type: functional; method in brief: as §1
[6] = system: Staphylococcus haemolyticus; experiment: Antibacterial activity against Staphylococcus haemolyticus ATCC 29970 incubated for 16 to 20 hrs by microdilution method; assay type: functional
Enterococcus faecalis [7] = experiment: Antibacterial activity against vancomycin-resistant Enterococcus faecalis 99 clinical isolate incubated for 16 to 20 hrs by microdilution method; assay type: functional
Staphylococcus aureus [8] = experiment: Antibacterial activity against mecA-positive multidrug resistant Staphylococcus aureus COL NRS100 incubated for 16 to 20 hrs by microdilution method; assay type: functional
Enterococcus faecalis [9] = experiment: Antibacterial activity against methicillin-susceptible Enterococcus faecalis ATCC 29212 incubated for 16 to 20 hrs by microdilution method; assay type: functional; method in brief: as §1
Bacillus licheniformis = experiment: Antibacterial activity against Bacillus licheniformis ATCC 12759 incubated for 16 to 20 hrs by microdilution method; assay type: functional; method in brief: as §1
Staphylococcus aureus [10] = experiment: Antibacterial activity against mecA-positive multidrug resistant Staphylococcus aureus NRS120 incubated for 16 to 20 hrs by microdilution method; assay type: functional
Staphylococcus aureus [11] = experiment: Antibacterial activity against mecA-positive multidrug resistant Staphylococcus aureus NRS119 incubated for 16 to 20 hrs by microdilution method; assay type: functional

Structure (SMILES)	MIC (Klebsiella pneumoniae) [µg/mL]	MIC (Pseudomonas aeruginosa) [µg/mL]	MIC (Escherichia coli) [µg/mL]	MIC (Staphylococcus aureus [1]) [µg/mL]	MIC (Klebsiella aerogenes) [µg/mL]	MIC (Enterococcus faecium) [µg/mL]	MIC (Acinetobacter baumannii) [µg/mL]	further results
N#Cc1ccc(/C=C/c2nc3ccccc3c(=O)n2-c2cccc(C(=O)NCCO)c2)cc1	≥ 16	≥ 16	≥ 16	1 (≈ 2.29 µM)	≥ 16	≥ 8	≥ 16	AUClast (Mus musculus): 425 µg·min/mL; Activity [2]: < 1%; IC50 (HepG2): 70.2 µg/mL (≈ 161 µM)
N#Cc1ccc(/C=C/c2nc3cc([N+](=O)[O-])ccc3c(=O)n2-c2cccc(C(=O)O)c2)cc1	≥ 16	≥ 16	≥ 16	64 (≈ 146 µM)	≥ 16	≥ 8	≥ 16	–
O=c1c2ccccc2nc(/C=C/c2ccncc2)n1-c1cccc(O)c1	≥ 16	≥ 16	≥ 16	2 (≈ 5.86 µM)	≥ 16	≥ 8	≥ 16	–
O=c1c2ccccc2nc(/C=C/c2ccc(C(F)(F)F)cc2)n1-c1cccc(O)c1	≥ 16	≥ 16	≥ 16	128 (≈ 313 µM)	≥ 16	≥ 8	≥ 16	–
CCc1ccc(/C=C/c2nc3ccccc3c(=O)n2-c2cccc(O)c2)cc1	≥ 16	≥ 16	≥ 16	0.5 (≈ 1.36 µM)	≥ 16	≥ 8	≥ 16	–
Nc1ccc(/C=C/c2nc3ccccc3c(=O)n2-c2cccc(O)c2)cc1	≥ 16	≥ 16	≥ 16	16 (≈ 45 µM)	≥ 16	≥ 8	≥ 16	–
O=c1c2ccccc2nc(/C=C/c2ccc(O)cc2)n1-c1cccc(O)c1	≥ 16	≥ 16	≥ 16	> 128	≥ 16	≥ 8	≥ 16	–
O=c1c2ccccc2nc(CCc2ccccc2)n1-c1cccc(O)c1	≥ 16	≥ 16	≥ 16	0.06 (≈ 0.175 µM)	≥ 16	≥ 8	≥ 16	–
Cc1ccc(-c2nc3ccccc3c(=O)n2-c2cccc(O)c2)cc1	≥ 16	≥ 16	≥ 16	128 (≈ 390 µM)	≥ 16	≥ 8	≥ 16	–
O=c1c2ccccc2nc(/C=C/c2ccccc2F)n1-c1cccc(O)c1	≥ 16	≥ 16	≥ 16	1 (≈ 2.79 µM)	≥ 16	≥ 8	≥ 16	–
COc1ccc(/C=C/c2nc3ccccc3c(=O)n2-c2cccc(O)c2)cc1	≥ 16	≥ 16	≥ 16	4 (≈ 10.8 µM)	≥ 16	≥ 8	≥ 16	–
CS(=O)(=O)Nc1cccc(-n2c(/C=C/c3ccc(F)cc3)nc3ccccc3c2=O)c1	≥ 16	≥ 16	≥ 16	0.125 (≈ 0.287 µM)	≥ 16	≥ 8	≥ 16	AUClast (Mus musculus): 819 µg·min/mL; Activity [2]: < 1%; IC50 (HepG2): 66 µg/mL (≈ 152 µM)
O=c1c2ccccc2nc(/C=C/c2ccccc2[N+](=O)[O-])n1-c1cccc(O)c1	≥ 16	≥ 16	≥ 16	128 (≈ 332 µM)	≥ 16	≥ 8	≥ 16	–
N#Cc1ccc(/C=C/c2nc3cc(C(=O)O)ccc3c(=O)n2-c2cccc(C(=O)O)c2)cc1	≥ 16	≥ 16	≥ 16	128 (≈ 293 µM)	≥ 16	≥ 8	≥ 16	–
CN[C@@H](CC(C)C)C(=O)N[C@H]1C(=O)N[C@@H](CC(N)=O)C(=O)N[C@H]2C(=O)N[C@H]3C(=O)N[C@H](C(=O)N[C@@H](C(=O)O)c4cc(O)cc(O)c4-c4cc3ccc4O)[C@H](O)c3ccc(c(Cl)c3)Oc3cc2cc(c3O[C@H]2O[C@@H](CO)[C@H](O)[C@@H](O)[C@@H]2O[C@@H]2C[C@@](C)(N)[C@@H](O)[C@@H](C)O2)Oc2ccc(cc2Cl)[C@H]1O	–	–	–	–	–	–	–	MIC [3]: 16 µg/mL (≈ 11 µM); MIC (Staphylococcus aureus [4]): 512 µg/mL (≈ 353 µM); MIC (Streptococcus pyogenes): 0.5 µg/mL (≈ 0.345 µM); MIC (Staphylococcus aureus [5]): 64 µg/mL (≈ 44.2 µM); MIC (Bacillus cereus): 1 µg/mL (≈ 0.69 µM); MIC (Streptococcus oralis): 0.5 µg/mL (≈ 0.345 µM)
N#Cc1ccc(/C=C/c2nc3ccccc3c(=O)n2-c2cccc(N)c2)cc1	≥ 16	≥ 16	≥ 16	0.5 (≈ 1.37 µM)	≥ 16	> 128	≥ 16	MIC [6]: 1 µg/mL (≈ 2.74 µM); MIC (Enterococcus faecalis [7]): 16 µg/mL (≈ 43.9 µM); MIC (Staphylococcus aureus [8]): 4 µg/mL (≈ 11 µM); MIC (Enterococcus faecalis [9]): > 128 µg/mL; AUClast (Mus musculus): 204 µg·min/mL; MIC (Bacillus licheniformis): > 128 µg/mL; Activity [2]: 3.3%; MIC [3]: 0.125 µg/mL (≈ 0.343 µM); MIC (Staphylococcus aureus [10]): 4 µg/mL (≈ 11 µM); MIC (Staphylococcus aureus [11]): 4 µg/mL (≈ 11 µM); MIC (Staphylococcus aureus [4]): 8 µg/mL (≈ 22 µM); MIC (Streptococcus pyogenes): > 128 µg/mL; IC50 (HepG2): 77.2 µg/mL (≈ 212 µM); MIC (Staphylococcus aureus [5]): 4 µg/mL (≈ 11 µM); MIC (Bacillus cereus): > 128 µg/mL; MIC (Streptococcus oralis): > 128 µg/mL
O=C(O)c1ccc(/C=C/c2nc3ccccc3c(=O)n2-c2cccc(O)c2)cc1	≥ 16	≥ 16	≥ 16	> 128	≥ 16	≥ 8	≥ 16	–
CC(=O)Nc1cccc(-n2c(/C=C/c3ccc(F)cc3)nc3ccccc3c2=O)c1	≥ 16	≥ 16	≥ 16	1 (≈ 2.5 µM)	≥ 16	≥ 8	≥ 16	AUClast (Mus musculus): 284 µg·min/mL; Activity [2]: 3.6%; IC50 (HepG2): 46.6 µg/mL (≈ 117 µM)
O=c1c2ccccc2nc(Cc2ccccc2)n1-c1cccc(O)c1	≥ 16	≥ 16	≥ 16	32 (≈ 97.5 µM)	≥ 16	≥ 8	≥ 16	–
CC(=O)OCc1cccc(-n2c(/C=C/c3ccc(C#N)cc3)nc3ccccc3c2=O)c1	≥ 16	≥ 16	≥ 16	–	≥ 16	≥ 8	≥ 16	–
CC(=O)NCc1cccc(-n2c(/C=C/c3ccc(C#N)cc3)nc3ccccc3c2=O)c1	≥ 16	≥ 16	≥ 16	0.015 (≈ 0.0357 µM)	≥ 16	≥ 8	≥ 16	AUClast (Mus musculus): 142 µg·min/mL; Activity [2]: < 1%; IC50 (HepG2): 99 µg/mL (≈ 235 µM)
O=c1c2ccccc2nc(/C=C/c2ccc3c(c2)OCO3)n1-c1cccc(O)c1	≥ 16	≥ 16	≥ 16	2 (≈ 5.2 µM)	≥ 16	≥ 8	≥ 16	–
O=c1c2ccccc2nc(/C=C/c2ccc(F)cc2)n1-c1cccc([N+](=O)[O-])c1	≥ 16	≥ 16	≥ 16	–	≥ 16	≥ 8	≥ 16	–
O=c1c2ccccc2nc(/C=C/c2ccccc2)n1-c1cccc(O)c1	≥ 16	≥ 16	≥ 16	0.5 (≈ 1.47 µM)	≥ 16	≥ 8	≥ 16	–
C#Cc1ccc(/C=C/c2nc3ccccc3c(=O)n2-c2cccc(O)c2)cc1	≥ 16	≥ 16	≥ 16	0.003 (≈ 0.00823 µM)	≥ 16	≥ 8	≥ 16	–
Nc1cccc(-n2c(/C=C/c3ccc(F)cc3)nc3ccccc3c2=O)c1	≥ 16	≥ 16	≥ 16	–	≥ 16	≥ 8	≥ 16	–
O=c1c2ccccc2nc(/C=C/c2ccc(Cl)cc2)n1-c1cccc(O)c1	≥ 16	≥ 16	≥ 16	0.125 (≈ 0.333 µM)	≥ 16	≥ 8	≥ 16	–
O=c1c2ccccc2nc(/C=C/c2ccco2)n1-c1cccc(O)c1	≥ 16	≥ 16	≥ 16	128 (≈ 387 µM)	≥ 16	≥ 8	≥ 16	–
